Laboratory results reported in ChEMBL document CHEMBL4020708, “Studies of CDK 8/19 inhibitors: Discovery of novel and selective CDK8/19 dual inhibitors and elimination of their CYP3A4 time-dependent inhibition potential” (Bioorg Med Chem, 2017).
Converted amounts (≈) assume the structure as drawn.

How the values were obtained:
CDK8/Cyclin C = CDK8/Cyclin C (Homo sapiens, UniProt P49336); test: Inhibition of kinase tracer 236 binding to full length N terminal GST-tagged human CDK8 (1 to 464 end residues) /CycC ( 1 to 283 end residues) expressed in baculovirus expression system after 60 min by TR-FRET assay
Chain of CDK8/Cyclin C (P49336 whole entry): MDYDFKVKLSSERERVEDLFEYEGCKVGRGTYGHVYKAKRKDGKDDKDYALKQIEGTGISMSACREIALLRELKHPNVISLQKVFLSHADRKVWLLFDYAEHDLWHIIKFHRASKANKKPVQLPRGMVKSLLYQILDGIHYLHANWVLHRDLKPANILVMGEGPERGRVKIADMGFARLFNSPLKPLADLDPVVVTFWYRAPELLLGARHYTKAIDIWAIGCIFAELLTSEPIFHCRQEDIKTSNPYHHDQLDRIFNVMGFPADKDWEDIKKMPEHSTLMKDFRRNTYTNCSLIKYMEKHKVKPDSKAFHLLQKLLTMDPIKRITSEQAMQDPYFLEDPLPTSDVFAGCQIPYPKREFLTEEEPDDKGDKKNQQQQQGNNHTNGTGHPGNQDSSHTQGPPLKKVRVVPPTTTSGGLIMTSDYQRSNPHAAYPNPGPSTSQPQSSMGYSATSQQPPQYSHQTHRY
Chain of CDK8/Cyclin C (P24863 whole entry, further chain): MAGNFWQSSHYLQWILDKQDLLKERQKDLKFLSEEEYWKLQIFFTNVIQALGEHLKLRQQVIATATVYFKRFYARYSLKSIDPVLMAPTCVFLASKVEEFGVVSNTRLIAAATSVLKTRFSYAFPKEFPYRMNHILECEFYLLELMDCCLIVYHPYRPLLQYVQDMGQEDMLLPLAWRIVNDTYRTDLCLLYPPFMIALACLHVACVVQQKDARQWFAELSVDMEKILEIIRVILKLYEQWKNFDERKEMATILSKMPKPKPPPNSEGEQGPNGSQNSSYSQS
Summary of the method: (§1)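 TR-FRET ligand displacement using 20 nM GST-CDK8/CycC or GST-CDK19/CycC, 20 nM Kinase Tracer 236 and Tb-anti-GST antibody. Buffer 25 mM HEPES, 10 mM MgCl₂, 2 mM DTT, 0.01% Tween-20. Incubated 60 min at rt.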

[1] = biological target: Cyclin-dependent kinase 8 (Homo sapiens, UniProt P49336); test: Inhibition of CDK8 in human SW480 cells assessed as reduction in IFN-gamma induced STAT1 phosphorylation at Ser727 residues preincubated for 2 hrs followed by IFN-gamma addition measured after 1 hr by In-cell western assay; type: cell-based
Chain of Cyclin-dependent kinase 8 (P49336 whole entry): as the sequence (P49336 whole entry) above
Summary of the method: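 SW480 cells kept in L-15 with 10% FBS at 37 °C and plated at 6000 cells/well overnight. Compound applied 2 h, then 10 ng/mL IFN-γ for 1 h. Cells fixed, permeabilized and blocked, then probed overnight at 4 °C with anti-pSTAT1 Ser727. IRDye 800CW secondary plus DRAQ5 for DNA, Odyssey imaging.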

[2] = biological target: Cyclin-C/Cyclin-dependent kinase 19 (Homo sapiens, UniProt Q9BWU1); test: Inhibition of kinase tracer 236 binding to GST-tagged CDK19/CycC (unknown origin) after 60 min by TR-FRET assay; type: protein-complex assay; summary of the method: as §1
Chain of Cyclin-C/Cyclin-dependent kinase 19 (Q9BWU1 whole entry): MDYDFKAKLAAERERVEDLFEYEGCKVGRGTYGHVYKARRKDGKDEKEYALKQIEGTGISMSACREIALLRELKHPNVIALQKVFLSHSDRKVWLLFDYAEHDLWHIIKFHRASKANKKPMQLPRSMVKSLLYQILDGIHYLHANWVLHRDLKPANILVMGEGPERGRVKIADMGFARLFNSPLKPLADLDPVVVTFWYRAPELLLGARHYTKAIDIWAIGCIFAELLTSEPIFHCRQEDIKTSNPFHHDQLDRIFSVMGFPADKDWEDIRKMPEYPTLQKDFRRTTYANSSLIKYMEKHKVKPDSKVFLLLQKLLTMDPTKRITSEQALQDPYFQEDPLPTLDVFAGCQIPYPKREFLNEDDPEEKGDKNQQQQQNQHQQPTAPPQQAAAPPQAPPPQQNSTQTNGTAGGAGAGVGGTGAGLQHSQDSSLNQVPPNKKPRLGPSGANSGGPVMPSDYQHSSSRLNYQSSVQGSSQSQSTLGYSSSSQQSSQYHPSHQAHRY
Chain of Cyclin-C/Cyclin-dependent kinase 19 (P24863 whole entry, further chain): as the sequence (P24863 whole entry, further chain) above

CYP3A4 = CYP3A4 (Homo sapiens, UniProt P08684); test: Time-dependent inhibition of CYP3A4 in human liver microsomes assessed as reduction in testosterone to 6beta-hydroxytestosterone conversion by measuring remaining activity at 30 uM preincubated for 60 mins followed by testosterone addition measured after 20 mins in presence of NADPH by UPLC analysis relative to control; type: ADME; settings: probe testosterone (6beta-hydroxylation), read-out: Activity
Chain of CYP3A4 (P08684 whole entry): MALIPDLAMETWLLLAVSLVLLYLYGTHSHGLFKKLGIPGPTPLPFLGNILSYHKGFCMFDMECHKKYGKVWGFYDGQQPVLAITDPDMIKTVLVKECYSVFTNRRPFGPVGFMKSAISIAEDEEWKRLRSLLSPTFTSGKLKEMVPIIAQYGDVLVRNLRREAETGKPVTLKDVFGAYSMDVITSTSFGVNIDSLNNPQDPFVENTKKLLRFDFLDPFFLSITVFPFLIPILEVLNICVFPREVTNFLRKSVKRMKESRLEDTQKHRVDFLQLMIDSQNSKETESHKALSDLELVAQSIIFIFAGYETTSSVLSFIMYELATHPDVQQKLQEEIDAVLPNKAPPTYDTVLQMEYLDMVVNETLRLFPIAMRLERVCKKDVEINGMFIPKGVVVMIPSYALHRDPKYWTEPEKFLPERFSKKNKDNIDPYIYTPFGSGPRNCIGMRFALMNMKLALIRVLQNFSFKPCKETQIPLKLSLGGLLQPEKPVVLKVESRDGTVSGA
Summary of the method: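 Compound at 30 μM preincubated with human liver microsomes in phosphate buffer pH 7.4 at 37 °C for 0 or 60 min with an NADPH-generating system. Testosterone then added for 20 min, and 6β-hydroxytestosterone measured by UPLC. Activity expressed as % of DMSO control; % remaining taken after 60 min preincubation.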

[3] = Solubility of the compound at pH 6.8; type: physicochemical; settings: buffer
Summary of the method: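 Compound added from DMSO solution to JP 2nd disintegration fluid (pH 6.8) and incubated. Precipitate removed by filtration, and filtrate concentration measured by plate reader or HPLC.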

Plasma = test: Drug level in mouse plasma treated with (E)-3-(4-(1-Methyl-1H-pyrazol-4-yl)pyridin-3-yl)-N-(4-(morpholinomethyl)phenyl)acrylamide at 1 mg/kg, po administered as cassette dose measured up to 8 hrs by LC/MS/MS analysis; type: ADME, organism-based; settings: in vivo
Summary of the method: (§2)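 Cassette dosing to non-fasted mice, 1 mg/kg po (0–8 h). Plasma obtained from blood by centrifugation, deproteinized with acetonitrile, centrifuged, and the supernatant analysed by LC/MS/MS.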

Liver [4] = test: Intrinsic clearance in human liver microsomes at 1 umol/L after 15 to 30 mins in presence of NADPH by LC/MS/MS analysis; type: ADME, microsome; settings: 1 µM
Summary of the method: (§3)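 Human or mouse liver microsomes at 0.2 mg/mL protein in 50 mmol/L phosphate buffer pH 7.4 with 1 μmol/L compound. Reaction started with an NADPH-generating system and stopped at 15 and 30 min with acetonitrile. LC/MS/MS readout. Intrinsic clearance taken as initial metabolic velocity (slope of concentration-time) divided by compound concentration.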

Liver [5] = test: Intrinsic clearance in mouse liver microsomes at 1 umol/L after 15 to 30 mins in presence of NADPH by LC/MS/MS analysis; type: ADME, microsome; settings: 1 µM; summary of the method: as §3
[6] = AUC (0 to 8 hrs) in mouse at 1 mg/kg, po administered as cassette dose by LC/MS/MS analysis; type: ADME, organism-based; parameters: time < 8 hr, dose 1 mg/kg, route oral; settings: in vivo; summary of the method: as §2
[7] = Total clearance in mouse at 1 mg/kg, po administered as cassette dose measured up to 8 hrs by LC/MS/MS analysis; type: ADME, organism-based; settings: in vivo
[8] = Oral bioavailability in mouse at 1 mg/kg administered as cassette dose measured up to 8 hrs by LC/MS/MS analysis; type: ADME, organism-based; settings: in vivo
Summary of the method: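 Bioavailability from mouse cassette dosing, 0.1 mg/kg iv and 1 mg/kg po, non-fasted animals. Plasma was deproteinized with acetonitrile and compound quantified by LC/MS/MS.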

[9] = MRT in mouse at 1 mg/kg, po administered as cassette dose measured up to 8 hrs by LC/MS/MS analysis; type: ADME, organism-based; settings: in vivo; summary of the method: as §2
[10] = Cmax in mouse at 1 mg/kg, po administered as cassette dose measured up to 8 hrs by LC/MS/MS analysis; type: ADME, organism-based; parameters: dose 1 mg/kg, route oral; settings: in vivo; summary of the method: as §2

Compound | IC50 (CDK8/Cyclin C) | EC50 [1] | activity at 20 min, 30 µM (CYP3A4) | also measured
Cn1cc(-c2cc(N)ncc2/C=C/C(=O)Nc2ccc(CN3CCOCC3)cc2)cn1 | 990 nM | 1300 nM |  | 
O=C(/C=C/c1cnccc1-c1cnsc1)Nc1ccc(CN2CCOCC2)cc1 | 27 nM | 110 nM |  | 
Cn1cc(-c2ccncc2CCC(=O)Nc2ccc(CN3CCOCC3)cc2)cn1 | 41 nM | 95 nM | 71% | IC50 [2]: 50 nM
Cn1cc(-c2ccncc2/C=C/C(=O)Nc2ccc(CN3CC(F)(F)C3)cc2)cn1 | 11 nM | 84 nM | 98% | solubility [3]: 44 µg/mL (≈ 107 µM)
Cn1cc(-c2ccncc2/C=C/C(=O)Nc2ccc(CNCCO)cc2)cn1 |  |  |  | Drug metabolism (Plasma): Metabolite_Detected
Cn1cc(-c2ccnc(O)c2/C=C/C(=O)Nc2ccc(CN3CCOCC3)cc2)cn1 | > 10000 nM | > 10000 nM | 89% | 
Cn1cc(-c2cc[n+]([O-])cc2/C=C/C(=O)Nc2ccc(CN3CCOCC3)cc2)cn1 |  |  |  | Drug metabolism (Plasma): Metabolite_Detected
Cn1cc(-c2ccncc2/C=C/C(=O)Nc2ccc3c(c2)CN(CC(F)(F)F)CC3)cn1 | 3.2 nM | 8.4 nM | 22% | solubility [3]: 8.9 µg/mL (≈ 20.2 µM)
Cn1cnc2cc(-c3ccncc3/C=C/C(=O)Nc3ccc(CN4CCOCC4)cc3)ccc21 | 4800 nM | > 10000 nM |  | 
Cn1cc(-c2ccncc2/C=C/C(=O)Nc2ccc(CN3CCC(F)(F)C3)cc2)cn1 | 6.2 nM | 17 nM | 69% | solubility [3]: 33 µg/mL (≈ 77.9 µM)
O=C(/C=C/c1cnccc1-c1ccc2[nH]cnc2c1)Nc1ccc(CN2CCOCC2)cc1 | 1.5 nM | 10 nM |  | 
O=C(/C=C/c1cnccc1-c1cnn(C2CC2)c1)Nc1ccc(CN2CC3CC(C2)O3)cc1 | 6.7 nM | 5.5 nM | 108% | solubility [3]: 60 µg/mL (≈ 136 µM)
COc1ncc(-c2ccncc2/C=C/C(=O)Nc2ccc(CN3CCOCC3)cc2)s1 | 8.1 nM | 12 nM |  | 
CC1COCCN1Cc1ccc(NC(=O)/C=C/c2cnccc2-c2cnn(C)c2)cc1 (stereo unspecified) | 20 nM | 27 nM | 59% | solubility [3]: > 75 µg/mL
Cn1cc(-c2ccncc2/C=C/C(=O)Nc2ccc(CN3CCOCC3=O)cc2)cn1 |  |  |  | Drug metabolism (Plasma): Metabolite_Detected
CC1CN(Cc2ccc(NC(=O)/C=C/c3cnccc3-c3cnn(C)c3)cc2)CCO1 (stereo unspecified) | 6.7 nM | 16 nM | 84% | 
NC(=O)c1ccc(-c2ccncc2/C=C/C(=O)Nc2ccc(CN3CCOCC3)cc2)s1 | 8.3 nM | 690 nM |  | 
COc1ccc(-c2ccncc2/C=C/C(=O)Nc2ccc(CN3CCOCC3)cc2)s1 | 28 nM | 97 nM |  | 

Compound | IC50 (CDK8/Cyclin C) | EC50 [1] | activity at 20 min, 30 µM (CYP3A4) | also measured
O=C(/C=C/c1cncc(F)c1-c1cnn(C2CC2)c1)Nc1ccc(CN2CCOCC2)cc1 | 6.5 nM | 2.3 nM | 46% | 
Cn1cc(-c2ccncc2/C=C/C(=O)Nc2ccc(CN3CC4CC3CO4)cc2)cn1 (stereo unspecified) | 16 nM | 19 nM | 100% | solubility [3]: > 82 µg/mL
O=C(/C=C/c1cnccc1-c1cn[nH]c1)Nc1ccc(CN2CCOCC2)cc1 | 0.54 to 80 nM | 21 to 370 nM |  | IC50 [2]: 100 nM; Drug metabolism (Plasma): Metabolite_Detected; microsomal intrinsic clearance (Liver [4]): 5.1 µL/min/mg; intrinsic clearance (Liver [5]): 6.7 µL/min/mg
O=C(/C=C/c1cnccc1-c1cnn(Cc2ccccc2)c1)Nc1ccc(CN2CCOCC2)cc1 | 4.5 nM | 28 nM |  | AUC(0-t) at 8 h [6]: 26.9 ng·h/mL; CL/F [7]: 96.1 mL/min/kg; bioavailability [8]: 15.5%; microsomal intrinsic clearance (Liver [4]): 78 µL/min/mg; MRT [9]: 1.2 h; Cmax [10]: 15.7 ng/mL; intrinsic clearance (Liver [5]): 118 µL/min/mg
O=C(/C=C/c1cnccc1-c1cnn(C2CC2)c1)Nc1ccc2c(c1)CCN(CC(F)(F)F)C2 | 7.1 nM | 14 nM | 88% | solubility [3]: 3.9 µg/mL (≈ 8.34 µM)
O=C(/C=C/c1cnccc1-c1cnn(C2CC2)c1)Nc1ccc(CN2CC3CC2CO3)cc1 (stereo unspecified) | 9.6 nM | 3.1 nM | 101% | solubility [3]: > 92 µg/mL
O=C(/C=C/c1cnccc1-c1cnn(C2CC2)c1)Nc1ccc(CN2CCOCC2)cc1 | 6.4 nM | 11 nM | 54% | IC50 [2]: 7.6 nM; AUC(0-t) at 8 h [6]: 340 ng·h/mL; CL/F [7]: 25.4 mL/min/kg; bioavailability [8]: 51.2%; microsomal intrinsic clearance (Liver [4]): 25 µL/min/mg; MRT [9]: 1.5 h; Cmax [10]: 208 ng/mL; intrinsic clearance (Liver [5]): 64 µL/min/mg
Cn1cc(-c2ccncc2/C=C/C(=O)Nc2ccc(CN3C4CCC3COC4)cc2)cn1 | 6.3 nM | 17 nM | 99% | 
Cn1cnc2ccc(-c3ccncc3/C=C/C(=O)Nc3ccc(CN4CCOCC4)cc3)cc21 | 2.5 nM | 2.4 nM |  | 
O=C(/C=C/c1cnccc1-c1cnn(CC(F)(F)F)c1)Nc1ccc(CN2CCOCC2)cc1 | 28 nM | 150 nM |  | 
Cn1cc(-c2ccncc2/C=C/C(=O)Nc2ccc3c(c2)CCN(CC(F)(F)F)C3)cn1 | 4.5 nM | 7 nM | 91% | solubility [3]: > 81 µg/mL
Cn1cc(-c2ccncc2/C=C/C(N)=O)cn1 | > 10000 nM | > 10000 nM |  | 
Cn1cc(-c2c(F)cncc2/C=C/C(=O)Nc2ccc(CN3CCOCC3)cc2)cn1 | 5.2 nM | 3.6 nM | 60% | 
O=C(CCc1cnccc1-c1cnn(C2CC2)c1)Nc1ccc(CN2CCOCC2)cc1 | 29 nM | 130 nM | 59% | IC50 [2]: 41 nM
O=C(/C=C/c1cnccc1-c1cnn(C(F)F)c1)Nc1ccc(CN2CCOCC2)cc1 | 6.4 to 24 nM | 11 to 50 nM |  | 
Cn1cc(-c2ccncc2/C=C/C(=O)Nc2ccccc2)cn1 | 51 nM | 110 nM | 97% | solubility [3]: 26 µg/mL (≈ 85.4 µM)
O=C(/C=C/c1cnccc1-c1cncs1)Nc1ccc(CN2CCOCC2)cc1 | 41 nM | 140 nM |  | 
